The values that follow come from ChEMBL document CHEMBL3259627, “Allosteric inhibition of human factor XIa: discovery of monosulfated benzofurans as a class of promising inhibitors” (J Med Chem, 2014).

pIC50, pKd: −log10 of the molar value. Calls of active or inactive are those of the source. The calls are words filed in the database; no cut-off is given here.

The target of experiment [1] is T1, Coagulation factor XI (Homo sapiens, UniProt P03951). In words: Inhibition of full-length human factor-11a-mediated S-2366 hydrolysis preincubated for 10 mins followed by substrate addition by spectrophotometric analysis. A digest of the protocol:
(§1)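 Dose-response run in the same Tris pH 7.4 buffer with NaCl, PEG8000 and Tween80. Serial 2/3 or 5/6 inhibitor dilutions were preincubated 10 min at 37 °C with fXIa (0.765 nM final). S-2366 was then added (330 μM final) and the initial A405 rate read. Residual activity versus log[I] was fitted to a logistic equation for IC50, Hill slope, YM and Y0. At least two measurements; ± SD.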

Experiment [2] deals with T1, Coagulation factor XI. In words: Inhibition of full-length human factor-11a-mediated S-2366 hydrolysis assessed as reduction in residual activity at 300 uM preincubated for 10 mins followed by substrate addition by spectrophotometric analysis relative to control. A digest of the protocol: (§2)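 Single-point screen: inhibitor (300 μM final) incubated with fXIa (0.765 nM final) in 0.05 M Tris-HCl pH 7.4, 0.15 M NaCl, 0.1% PEG8000, 0.02% Tween80, 10 min at 37 °C. S-2366 then added (330 μM final) and the initial rate taken from A405 rise (<10% conversion). Residual activity (%) is the rate ratio with versus without inhibitor. At least duplicate; mean ± SD.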

Experiment [3] has as its target T1, Coagulation factor XI. In words: Inhibition of full-length human factor-11a-mediated S-2366 hydrolysis preincubated for 10 mins followed by substrate addition by spectrophotometric analysis relative to control. A digest of the protocol: as §1
In experiment [4] the target is T1, Coagulation factor XI. The experiment is described as follows: Activation of full-length human factor-11a-mediated S-2366 hydrolysis at 300 uM preincubated for 10 mins followed by substrate addition by spectrophotometric analysis relative to control. Further details: scale not given: the % may be the effect or the level left. A digest of the protocol:
as §2

Experiment [5] deals with T1, Coagulation factor XI. In words: Inhibition of full-length human factor-11a-mediated S-2366 hydrolysis at 300 uM preincubated for 10 mins followed by substrate addition by spectrophotometric analysis relative to control. A digest of the protocol:
as §2

Experiment [6] concerns the target T1, Coagulation factor XI. In words: Binding affinity to fluorescein-EGR-labeled human factor-11a by fluorescence spectroscopic analysis. A digest of the protocol: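 fXIa active-site labeled with fluorescein-EGR (74 nM) in Tris pH 7.4 buffer without Tween80 at 37 °C. Excitation at 480 nm, emission recorded at 522 nm during ligand titration. ΔF/F0 versus ligand concentration was fitted to a quadratic binding equation to give the dissociation constant.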

Experiment [7] concerns the target T1, Coagulation factor XI.
The target in experiment [8] is T1, Coagulation factor XI. The experiment is described as follows: Inhibition of human factor-11a catalytic domain-mediated S-2366 hydrolysis preincubated for 10 mins followed by substrate addition by spectrophotometric analysis. A digest of the protocol: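 Recombinant fXIa catalytic domain (0.765 nM final) in 0.05 M Tris-HCl pH 7.4, 0.15 M NaCl, 0.1% PEG8000, 0.02% Tween80. Incubated 10 min at 37 °C with serial inhibitor dilutions (2/3 or 5/6 decrements), then S-2366 added to 330 μM final. Initial A405 rate gives residual activity; IC50 from logistic fit versus log[I]; at least two measurements.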

T1 sequence (P03951 19-387 limits assumed): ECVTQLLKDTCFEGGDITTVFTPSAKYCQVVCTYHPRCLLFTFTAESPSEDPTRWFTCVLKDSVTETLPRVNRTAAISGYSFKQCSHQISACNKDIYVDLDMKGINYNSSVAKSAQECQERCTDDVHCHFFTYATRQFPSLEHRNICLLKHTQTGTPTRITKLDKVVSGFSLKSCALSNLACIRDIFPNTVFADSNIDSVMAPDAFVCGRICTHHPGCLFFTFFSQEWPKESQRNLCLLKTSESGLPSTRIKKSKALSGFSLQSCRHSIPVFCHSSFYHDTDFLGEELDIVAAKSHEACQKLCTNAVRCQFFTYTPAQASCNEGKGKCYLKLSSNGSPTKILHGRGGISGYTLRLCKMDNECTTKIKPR
T1 sequence (P03951 388-625 limits assumed): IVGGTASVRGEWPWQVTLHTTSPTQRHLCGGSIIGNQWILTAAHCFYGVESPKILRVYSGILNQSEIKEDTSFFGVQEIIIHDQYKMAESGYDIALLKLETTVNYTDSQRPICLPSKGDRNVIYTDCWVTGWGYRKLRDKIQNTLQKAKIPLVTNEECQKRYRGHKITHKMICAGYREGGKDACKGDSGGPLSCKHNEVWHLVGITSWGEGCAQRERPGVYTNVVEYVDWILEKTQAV

Usually pIC50 stands for −log10 of the IC50, conventionally taken in molar units. In turn, `CCOC(=O)c1c(C)oc2cc(OC)c(OCc3oc4cc(OC)c(OCc5oc6cc(OC(C)C)c(OS(=O)(=O)O)cc6c5C(=O)OCC)cc4c3C(=O)OCC)cc12` showed a pIC50 in experiment [1] of 4.33. Besides, the Activity in experiment [2] was > 50%. For the same compound, in experiment [3], the Efficacy stood at 100%.

The compound `O=C(c1cc(OS(=O)(=O)O)c(OS(=O)(=O)O)c(OS(=O)(=O)O)c1)N1CCc2cc(OS(=O)(=O)O)c(OS(=O)(=O)O)cc2C1` came in with an Activity in experiment [4] of 20%.

The compound `CCOC(=O)C1Cc2cc(OS(=O)(=O)O)c(OS(=O)(=O)O)cc2CN1C(=O)c1ccc(OS(=O)(=O)O)c(OS(=O)(=O)O)c1` (stereo unspecified) registered an Activity in experiment [4] of 20%.

One may read the inhibition as the share of the control response that was lost under treatment. For `CCOC(=O)c1c(C)oc2cc(OCc3oc4cc(OC)c(OS(=O)(=O)O)cc4c3C(=O)OCC)c(OC)cc12`, the inhibition entry in experiment [5] was “inactive”.

As to `O=C(O)C1Cc2cc(OS(=O)(=O)O)c(OS(=O)(=O)O)cc2CN1C(=O)c1cc(OS(=O)(=O)O)c(OS(=O)(=O)O)c(OS(=O)(=O)O)c1` (stereo unspecified), the Activity in experiment [4] is 20%.

`C=CCOC(=O)c1c(C)oc2cc(OC)c(OCc3oc4cc(OC)c(OCc5oc6cc(OC)c(OS(=O)(=O)O)cc6c5C(=O)OCC)cc4c3C(=O)OCC)cc12` gave a negative-log IC50 (pIC50) in experiment [1] of 4.52. In experiment [2], the Activity is > 50%. The compound further showed an Efficacy in experiment [3] of 100%.

`COC(=O)c1c(C)oc2cc(OC)c(OCc3oc4cc(OC)c(OS(=O)(=O)O)cc4c3C(=O)OC)cc12`: in experiment [1], the pIC50 was 5.01. Moreover, in experiment [2], the Activity is > 50%. In experiment [3], the Efficacy amounted to 100%.

With `CCOC(=O)c1c(C)oc2cc(OC)c(OCc3oc4cc(OC)c(OCc5oc6cc(OC)c(OS(=O)(=O)O)cc6c5C(=O)OC)cc4c3C(=O)OCC)cc12`, the pIC50 in experiment [1] was 4.83. Besides, the Activity in experiment [2] is > 50%. This compound registered an Efficacy in experiment [3] of 100%.

Compound `O=C(Nc1ccc(OS(=O)(=O)O)cc1)c1cccc(N2C(=O)c3ccc(C(=O)Nc4ccc(OS(=O)(=O)O)cc4)cc3C2=O)c1` gave a pIC50 in experiment [1] of 3.91. The Activity in experiment [2] was > 50%. The Efficacy in experiment [3] came to 100%.

On to `CCOC(=O)c1c(C)oc2cc(OC)c(OCc3oc4cc(OC)c(OCc5oc6cc(OC)c(OCc7oc8cc(OC)c(OS(=O)(=O)O)cc8c7C(=O)OCC)cc6c5C(=O)OCC)cc4c3C(=O)OCC)cc12`, for which, in experiment [1], the pIC50 was 4.00. Besides, in experiment [2], the Activity was > 50%. In experiment [3], this compound showed an Efficacy of 100%.

Broadly, the pKd is −log10 of the Kd, conventionally taken in molar units. In the case of `CCOC(=O)c1c(C)oc2cc(OC)c(OCc3oc4cc(OC)c(OCc5oc6cc(OCC)c(OS(=O)(=O)O)cc6c5C(=O)OCC)cc4c3C(=O)OCC)cc12`, the pIC50 is 6.09 in experiment [1] and 4.31 in experiment [8]. Further, in experiment [2], the Activity is > 50%. Also, the pKd in experiment [6] was 5.92. In experiment [7], this compound had a KSV of 2.3. Also, in experiment [3], the Efficacy came to 100%.

In the case of `O=C(c1cc(OS(=O)(=O)O)cc(OS(=O)(=O)O)c1)N1CCc2cc(OS(=O)(=O)O)c(OS(=O)(=O)O)cc2C1`, the Activity in experiment [4] turned out to be 20%.

`CCOC(=O)c1c(C)oc2cc(OC)c(OCc3oc4cc(OCC)c(OS(=O)(=O)O)cc4c3C(=O)OCC)cc12` showed a pIC50 in experiment [1] of 5.12. The Activity in experiment [2] was > 50%. The compound also had a pKd in experiment [6] of 5.35. The Efficacy in experiment [3] came to 100%.

`CCOC(=O)c1c(COc2cc3c(C(=O)O)c(C)oc3cc2OC)oc2cc(OC)c(OCc3oc4cc(OC)c(OS(=O)(=O)O)cc4c3C(=O)OCC)cc12` had a pIC50 in experiment [1] of 4.52. Moreover, in experiment [2], the Activity is > 50%. Also, the Efficacy in experiment [3] stood at 100%.

`CCOC(=O)c1c(COc2cc3c(C(=O)OCC)c(COc4cc5c(C(=O)O)c(C)oc5cc4OC)oc3cc2OC)oc2cc(OC)c(O)cc12` gave a negative logarithm of the IC50 (pIC50) in experiment [1] of 3.42. The compound also had an inhibition in experiment [5] of 50%. The Efficacy in experiment [3] is 100%.

As to `CCOC(=O)c1c(C)oc2cc(OC)c(OCc3oc4cc(OC)c(OCc5oc6cc(OS(=O)(=O)O)c(OC)cc6c5C(=O)OCC)cc4c3C(=O)OCC)cc12`, the inhibition result in experiment [5] was “inactive”.

`N#Cc1c(SCC(=O)c2cccc(OS(=O)(=O)O)c2OS(=O)(=O)O)nc([N+](=O)[O-])c(C#N)c1-c1ccc(Oc2ccccc2)cc1`: the pIC50 in experiment [1] was 3.96. The Activity in experiment [2] was > 50%. Moreover, the Efficacy in experiment [3] was determined as 100%.

Compound `CCOC(=O)c1c(C)oc2cc(OC)c(OCc3oc4cc(OC)c(OCc5oc6cc(OC)c(OS(=O)(=O)O)cc6c5C(=O)OCC)cc4c3C(=O)OCC)cc12` had a pIC50 in experiment [1] of 5.19. Further, the Activity in experiment [2] is > 50%. The same compound gave an Efficacy in experiment [3] of 100%.
